The source made the active and inactive calls. The calls are words filed in the database; no cut-off is given here.
Key:
Mus musculus [1] = test: Toxicity in nude mouse xenografted with human HepG2 cells assessed as body weight change at 10 mg/kg, ip administered every day for 15 times measured from day 12 to 26; format: organism-based; settings: in vivo
In short: (§1)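 Same subcutaneous HepG-2 xenograft in female nude mice (5 × 10^6 cells, left flank). n = 5 per group, daily i.p. dosing for 15 times, saline control. Body weight of each mouse recorded every other day during therapy and followed after treatment stopped. Treated versus untreated compared by p value over days 12–26.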

[2] = Antitumor activity against human HepG2 cells xenografted in nude mouse assessed as tumor growth inhibition at 20 mg/kg, ip administered every day for 15 times measured from day 12 to 26; format: functional; design: scale not given: the % may be the effect or the level left
In short: (§2)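 Female nude mice given 5 × 10^6 HepG-2 cells subcutaneously in the left flank. Randomized, n = 5 per group. Daily i.p. injection for 15 times, with saline as vehicle control. Tumor length and width recorded every other day; volume taken as 1/2·length·width² once tumors reached 130–160 mm3. Result is tumor growth inhibition versus the saline group.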

Mus musculus [3] = test: Toxicity in nude mouse xenografted with human HepG2 cells assessed as body weight change at 20 mg/kg, ip administered every day for 15 times measured from day 12 to 26; format: organism-based; settings: in vivo; in short: as §1
[4] = Antitumor activity against human HepG2 cells xenografted in nude mouse assessed as tumor growth inhibition at 10 mg/kg, ip administered every day for 15 times measured from day 12 to 26; format: functional; design: scale not given: the % may be the effect or the level left; in short: as §2
HepG2 [5] = test: Induction of apoptosis in human HepG2 cells assessed as late apoptotic cells at 6 uM after 24 hrs by Annexin V-FITC/propidium iodide staining based flow cytometric analysis analysis (reference value: 5.93 %); format: functional
HepG2 [6] = test: Induction of apoptosis in human HepG2 cells assessed as late apoptotic cells at 2 uM after 24 hrs by Annexin V-FITC/propidium iodide staining based flow cytometric analysis analysis (reference value: 5.93 %); format: functional
Mus musculus [7] = test: Toxicity in nude mouse xenografted with human HepG2 cells assessed as body weight change at 10 and 20 mg/kg, ip administered every day for 15 days and measured treatment cessation; format: organism-based; settings: in vivo, 360 h; in short: as §1
HepG2 [8] = test: Induction of apoptosis in human HepG2 cells assessed as viable cells at 2 uM after 24 hrs by Annexin V-FITC/propidium iodide staining based flow cytometric analysis analysis (reference value: 90.7 %); format: functional; settings: HepG2, 24 h, read-out: Activity
HepG2 [9] = test: Induction of apoptosis in human HepG2 cells assessed as necrotic cells at 2 uM after 24 hrs by Annexin V-FITC/propidium iodide staining based flow cytometric analysis analysis (reference value: 1.74 %); format: functional
[10] = Cell cycle arrest in human HepG2 cells assessed as accumulation at G1 phase at 1 to 3 uM after 24 hrs by propidium iodide staining-based flow cytometric analysis; format: functional
In short: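 HepG2 cells exposed 24 h, then trypsinized, washed in ice-cold PBS and fixed in ice-cold 70% ethanol for at least 24 h. Resuspended in 0.4 mL PBS with RNase A (1 mg/ml stock) and PI (500 ug/ml stock) for 30 min at 4 °C in the dark. Cycle distribution (G1, S, G2/M percentages) read by flow cytometry.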

HepG2 [11] = test: Induction of apoptosis in human HepG2 cells assessed as early apoptotic cells at 2 uM after 24 hrs by Annexin V-FITC/propidium iodide staining based flow cytometric analysis analysis (reference value: 1.60 %); format: functional
[12] = Cytotoxicity against human MCF7 cells after 72 hrs by MTT assay; format: functional, cell-based; settings: MCF7, 72 h
In short: (§3)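 Cells cultured in DMEM or RPMI 1640 with 10% FBS. Seeded at about 2 × 10^3 per well and grown 24 h at 37 °C, 5% CO2. Compounds added at final 0.1–1000 uM for 72 h, 5 wells per concentration. MTT added for 4 h at 37 °C, then lysis overnight. Absorbance read at 570 nm against a 650 nm reference; IC50 calculated.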

HepG2 [13] = test: Induction of apoptosis in human HepG2 cells assessed as early apoptotic cells at 6 uM after 24 hrs by Annexin V-FITC/propidium iodide staining based flow cytometric analysis analysis (reference value: 1.60 %); format: functional
HepG2 [14] = test: Induction of apoptosis in human HepG2 cells assessed as viable cells at 4 uM after 24 hrs by Annexin V-FITC/propidium iodide staining based flow cytometric analysis analysis (reference value: 90.7 %); format: functional; settings: HepG2, 24 h, read-out: Activity
[15] = Cytotoxicity against human DU145 cells after 72 hrs by MTT assay; format: functional, cell-based; settings: DU-145, 72 h; in short: as §3
HepG2 [16] = test: Induction of apoptosis in human HepG2 cells assessed as necrotic cells at 6 uM after 24 hrs by Annexin V-FITC/propidium iodide staining based flow cytometric analysis analysis (reference value: 1.74 %); format: functional
HepG2 [17] = test: Induction of apoptosis in human HepG2 cells assessed as early apoptotic cells at 4 uM after 24 hrs by Annexin V-FITC/propidium iodide staining based flow cytometric analysis analysis (reference value: 1.60 %); format: functional
[18] = Cytotoxicity against human HepG2 cells after 72 hrs by MTT assay; format: functional, cell-based; settings: HepG2, 72 h; in short: as §3
[19] = Cytotoxicity against human A549 cells after 72 hrs by MTT assay; format: functional, cell-based; settings: A549, 72 h; in short: as §3
[20] = Cytotoxicity against human SH-SY5Y cells after 72 hrs by MTT assay; format: functional, cell-based; in short: as §3
[21] = Cytotoxicity against human GES-1 cells assessed as reduction in cell viability after 72 hrs by MTT assay; format: toxicity, cell-based, GES1; in short: as §3
HepG2 [22] = test: Induction of apoptosis in human HepG2 cells assessed as late apoptotic cells at 4 uM after 24 hrs by Annexin V-FITC/propidium iodide staining based flow cytometric analysis analysis (reference value: 5.93 %); format: functional
HepG2 [23] = test: Induction of apoptosis in human HepG2 cells assessed as viable cells at 6 uM after 24 hrs by Annexin V-FITC/propidium iodide staining based flow cytometric analysis analysis (reference value: 90.7 %); format: functional; settings: HepG2, 24 h, read-out: Activity
HepG2 [24] = test: Induction of apoptosis in human HepG2 cells assessed as necrotic cells at 4 uM after 24 hrs by Annexin V-FITC/propidium iodide staining based flow cytometric analysis analysis (reference value: 1.74 %); format: functional

O=P1(N(CCCl)CCCl)NCCCO1 (stereo not drawn) [CYCLOPHOSPHAMIDE ANHYDROUS]
Activity (Mus musculus [1]): 7.04% | Activity [2]: 51.48% | Activity (Mus musculus [3]): 10.63% | Activity [4]: 42.11%

N#Cc1cnn2c(Nc3ccc(N(CCCl)CCCl)cc3)cc(CN3CCC(N4CCCCC4)CC3)nc12
Activity (HepG2 [5]): 29.5% | Activity (HepG2 [6]): 11.9% | Activity (Mus musculus [7]): Non-Toxic | viability at 2 µM (HepG2 [8]): 81.8% | Activity (Mus musculus [1]): 7.15% | Activity (HepG2 [9]): 3.39% | Activity [2]: 58.26% | Activity [10]: Active | Activity (HepG2 [11]): 2.87% | IC50 [12]: 8.31 µM | Activity (HepG2 [13]): 5.56% | viability at 4 µM (HepG2 [14]): 73.2% | IC50 [15]: 6.82 µM | Activity (HepG2 [16]): 7.69% | Activity (HepG2 [17]): 3.78% | IC50 [18]: 0.21 µM | IC50 [19]: 6.13 µM | Activity (Mus musculus [3]): 9.21% | Activity [4]: 43.88% | IC50 [20]: 6.02 µM | IC50 at 72 h [21]: 9.54 µM | Activity (HepG2 [22]): 18% | viability at 6 µM (HepG2 [23]): 57.3% | Activity (HepG2 [24]): 5.08%

Reference: ChEMBL document CHEMBL3853295, “Design and synthesis of novel pyrazolo[1,5-a]pyrimidine derivatives bearing nitrogen mustard moiety and evaluation of their antitumor activity in vitro and in vivo” (Eur J Med Chem, 2016)
